Measured values taken from ChEMBL document CHEMBL3259621, “Novel merosesquiterpene exerts a potent antitumor activity against breast cancer cells in vitro and in vivo” (Eur J Med Chem, 2014).

What was measured:
[1] = system: T84; test: Cytotoxicity against human T84 cells after 3 days by SRB assay; assay type: functional, cell-based; details: T84, 72 h
In short: (§1)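 Cells seeded in quadruplicate at 5 × 10³ cells/cm². Compound added at 24 h over increasing concentrations for 3 days. Cells fixed with cold 10% TCA, stained with 0.4% sulforhodamine B in 1% acetic acid, dye solubilized in 10 mM Tris pH 10.5, OD read at 492 nm. IC50 taken by linear interpolation of the semi-log dose-response curve. DMSO below 0.1% final.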

[2] = system: A549; test: Cytotoxicity against human A549 cells after 3 days by SRB assay; assay type: functional, cell-based; details: A549, 72 h; in short: as §1
[3] = system: MCF7; test: Cytotoxicity against human MCF7 cells after 3 days by SRB assay; assay type: functional, cell-based; details: MCF7, 72 h; in short: as §1
[4] = system: MDA-MB-231; test: Cytotoxicity against human MDA-MB-231 cells after 3 days by SRB assay; assay type: functional, cell-based; details: MDA-MB-231, 72 h
In short: (§2)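 Cells seeded at 5 × 10³ cells/cm² in quadruplicate and, after 24 h, treated with increasing concentrations for 3 days. Compounds diluted from DMSO stock, final DMSO <0.1% v/v. Cells were fixed with cold 10% TCA, stained with 0.4% sulforhodamine B in 1% acetic acid, and dye solubilised in 10 mM Tris-base pH 10.5. OD read at 492 nm. IC50 obtained by linear interpolation on a semi-log dose-response curve.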

[5] = Cytotoxicity against human MCF10A cells after 3 days by SRB assay; assay type: cell-based; details: MCF-10A, 72 h; in short: as §2
[6] = Therapeutic index, ratio of IC50 for human CCD-18Co cells to IC50 for human RKO cells; assay type: cell-based; details: CCD-18Co cells versus RKO cells, read-out: Ratio IC50
[7] = Therapeutic index, ratio of IC50 for human CCD-18Co cells to IC50 for human SW480 cells; assay type: cell-based; details: CCD-18Co cells versus SW480 cells, read-out: Ratio IC50
[8] = Cytotoxicity against mouse E0771 cells after 3 days by SRB assay; assay type: functional, cell-based; details: E0771, 72 h; in short: as §2
[9] = Therapeutic index, ratio of IC50 for human MCF10A cells to IC50 for human MCF7 cells; assay type: cell-based, MCF-10A; details: MCF10A cells versus MCF7 cells, read-out: Ratio IC50
[10] = Therapeutic index, ratio of IC50 for human CCD-18Co cells to IC50 for human T84 cells; assay type: cell-based, T84; CCD-18Co; details: CCD-18Co cells versus T84 cells, read-out: Ratio IC50
[11] = system: SW480; test: Cytotoxicity against human SW480 cells after 3 days by SRB assay; assay type: functional, cell-based; details: SW480, 72 h; in short: as §2
[12] = Cytotoxicity against human CCD-18Co cells after 3 days by SRB assay; assay type: cell-based; details: 72 h; in short: as §2
[13] = system: HT-29; test: Cytotoxicity against human HT-29 cells after 3 days by SRB assay; assay type: functional, cell-based; details: HT-29, 72 h; in short: as §2
[14] = Therapeutic index, ratio of IC50 for human MCF10A cells to IC50 for human MDA-MB-231 cells; assay type: cell-based, MCF-10A; details: MCF10A cells versus MDA-MB-231 cells, read-out: Ratio IC50
[15] = Therapeutic index, ratio of IC50 for human MCF10A cells to IC50 for human T47D cells; assay type: cell-based, MCF-10A; details: MCF10A cells versus T47D cells, read-out: Ratio IC50
[16] = system: RKO; test: Cytotoxicity against human RKO cells after 3 days by SRB assay; assay type: functional, cell-based; details: 72 h; in short: as §2
[17] = system: T47D; test: Cytotoxicity against human T47D cells after 3 days by SRB assay; assay type: functional, cell-based; details: 72 h; in short: as §2
[18] = Therapeutic index, ratio of IC50 for human CCD-18Co cells to IC50 for human HT-29 cells; assay type: cell-based; details: CCD-18Co cells versus HT-29 cells, read-out: Ratio IC50
[19] = Therapeutic index, ratio of IC50 for human MCF10A cells to IC50 for mouse E0771 cells; assay type: cell-based, MCF-10A; details: MCF10A cells versus E0771 cells, read-out: Ratio IC50

Structure (SMILES)	IC50 [1] [µM]	IC50 [2] [µM]	IC50 [3] [µM]	also measured
C=C1CC[C@@H]2[C@](C)(CCC[C@]2(C)C(=O)OC)[C@H]1Cc1c(C)cccc1C(=O)OC	29	28.1	40.4	
C=C1CC[C@@H]2[C@](C)(CCC[C@]2(C)C(=O)OC)[C@H]1Cc1c(C)cccc1C#N	23.7	20.2	39.6	
C=C1CC[C@@H]2[C@](C)(CCC[C@]2(C)C(=O)OC)[C@H]1Cc1c(C)ccc2c1C(=O)C(OC)=CC2=O	16.7	17.5	16	
C=C1CC[C@@H]2[C@](C)(CCC[C@]2(C)C(=O)OC)[C@H]1Cc1c(C)ccc(C(=O)OC)c1O	40	27	45.1	
O=c1[nH]cc(F)c(=O)[nH]1 [FLUOROURACIL]			2.86	IC50 [4]: 18.1 µM; IC50 [5]: 8.06 µM; selectivity ratio [6]: 2.11; selectivity ratio [7]: 2.51; IC50 [8]: 0.28 µM; selectivity ratio [9]: 2.82; selectivity ratio [10]: 2.76; IC50 [11]: 3.69 µM; IC50 [12]: 9.26 µM; IC50 [13]: 2.58 µM; selectivity ratio [14]: 0.44; selectivity ratio [15]: 0.76; IC50 [16]: 4.39 µM; IC50 [17]: 10.6 µM; selectivity ratio [18]: 3.6; selectivity ratio [19]: 28.8
C=C1CC[C@@H]2[C@](C)(CCC[C@]2(C)C(=O)OC)[C@H]1Cc1c(C)ccc(C(=O)OC)c1C(=O)OC	25	19.9	33	
C=C1CC[C@@H]2[C@](C)(CCC[C@]2(C)C(=O)OC)[C@H]1Cc1c(C)ccc2c1C(=O)C(O)=CC2=O	30	41.2	38.4	
